An excerpt weighted towards active compounds, which were near 2.6% of everything screened.
ARFGAP1 inhibitor: inhibitors of rat ARFGAP1 GAP activity, primary screen, biochemical, fluorescence polarization, GDP tracer; ADP-ribosylation factor GTPase-activating protein 1 (Rattus norvegicus), Q62848; Arfgap1-stimulated ARF1 GTP hydrolysis, GDP FP detection; inhibition, % at 16.5 µM; 360,000 tested, 0.26% active;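 active = inhibition above a per-plate limit, mean inhibition of low control wells plus 3 SD, cut at about 25% in these data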;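 note: 0% = DMSO wells with enzyme and 100% = wells lacking Arfgap1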
Target sequence (Q62848 1-136 limits assumed): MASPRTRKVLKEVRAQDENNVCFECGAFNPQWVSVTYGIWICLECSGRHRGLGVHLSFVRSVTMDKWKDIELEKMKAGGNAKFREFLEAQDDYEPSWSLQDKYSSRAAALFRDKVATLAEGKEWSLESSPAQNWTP
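material = rat Arfgap1 catalytic domain, aa 1-136 | also added = human ARF1(Δ1-17)-GTP substrate | compound dosing = one concentration, 16.5 µM, DMSO 1.26% | times = GTP hydrolysis reaction 2 h at 25 °C | measured by = FP, GDP Alexa 633 tracer displaced from anti-GDP antibody, 620/688 nm | evaluation = percent inhibition of Arfgap1-stimulated GTP hydrolysis | replication = single well per compound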
esBAF inh: Bmi1 luciferase reporter increase in mESCs, primary screen, esBAF inhibitor project, mouse ES cells, Bmi1 luciferase knock-in, single point; 24 h; 100% = twice the neutral-well signal; reporter increase, % at 12.5 µM; 350,000 tested, 2% active; in the data active = activation above about 40%; inconclusive = no clear call, values can overlap the other calls;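 note: 0% = median of the plate's neutral control wells and 100% = double that signal; a rise in the Bmi1 reporter signal indicates esBAF inhibition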
SMARCA2 activ: SMARCA2 (BRM) function activators, primary screen, cell-based, luminescence, high throughput; MG213 cells, MMTV-luciferase reporter, dexamethasone, overnight; activation, % at 9.1 µM; 370,000 tested, 1% active; AID 652017, 2013; in the data active = activation above about 7.8%;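 note: 0% = vehicle wells and 100% = reference activator wells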
ASAP1 inh: inhibitors of human ASAP1 ArfGAP activity, primary screen, biochemical, fluorescence polarization. Arf-GAP with SH3 domain, ANK repeat and PH domain-containing protein 1 (Homo sapiens), …. ASAP1-stimulated ARF1 GTP hydrolysis, GDP FP detection. inhibition, % at 16.5 µM. 360,000 tested, 0.19% active. AID 624377, 2012; in the data active = inhibition above about 25%;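 note: 0% = vehicle with enzyme and substrate and 100% = no enzyme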
Target sequence (Q9ULH1 325-724 limits assumed): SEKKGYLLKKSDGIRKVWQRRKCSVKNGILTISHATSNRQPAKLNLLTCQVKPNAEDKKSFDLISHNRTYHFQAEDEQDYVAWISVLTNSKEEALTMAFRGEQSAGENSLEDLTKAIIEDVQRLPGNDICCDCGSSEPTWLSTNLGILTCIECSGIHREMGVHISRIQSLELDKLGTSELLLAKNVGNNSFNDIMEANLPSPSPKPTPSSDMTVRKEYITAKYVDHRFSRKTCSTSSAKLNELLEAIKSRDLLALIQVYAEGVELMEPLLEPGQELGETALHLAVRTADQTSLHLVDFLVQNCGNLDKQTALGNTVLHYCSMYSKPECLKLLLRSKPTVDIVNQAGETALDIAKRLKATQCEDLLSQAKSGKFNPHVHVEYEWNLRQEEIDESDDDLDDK
SMARCA2 conf: SMARCA2 (BRM) function activators, confirmation, cell-based, luminescence, triplicate; shares compounds with SMARCA2 activ; MG213 cells, MMTV-luciferase with dexamethasone, overnight; MG213 cells expressing E1A, Rb sequestered; DMSO wells 0%, reference activator 100%; activation, % at 9.1 µM; 3,500 tested, 30% active;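 active = activation above its plate's cutoff, the mean activation of tested wells plus 3 SD, cut at about 7.9% in these data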
VP16 Luc act: GAL4-VP16 luciferase reporter activation, counter-screen for SMARCA2 (BRM) activator project, cell-based, pG5luc, luminescence, high throughput | shares compounds with SMARCA2 activ | HEK293 GAL4-VP16 pG5luc reporter; scaled: DMSO wells 0%, SAHA wells 100% | activation, % at 9.1 µM | 3,500 tested, 41% active;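 active = activation above the solvent-only control well mean plus 3 SD, averaged across control plates, cut at about 5.2% in these data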
Starred values were filed as active, the others as inactive; ? = inconclusive; . = not tested or not shown.

SMILES	ARFGAP1 inhibitor	esBAF inh	SMARCA2 activ	ASAP1 inh	SMARCA2 conf	VP16 Luc act
O=C(COc1ccccc1)Nc1cccc(-c2nc3ccccc3[nH]2)c1	4	.	9.2*	24	6	4
CC(C)C(=O)Nc1ccc(NC(=O)c2ccco2)cn1	-5	13	8.1*	0	5	2
CC(C(=O)OCC(=O)c1c(N)n(C)c(=O)n(C)c1=O)N1C(=O)c2ccccc2C1=O (stereo not drawn)	2	.	10*	10	7	0
COc1ccc(-n2nc3cc(C)c(N)c(Br)c3n2)cc1	7	-1	8.4*	6	11*	11*
COc1ccccc1-c1nc(-c2ccc(C(=O)O)cc2)no1	1	9	2	-2	.	.
O=C1NC[C@H](CCCCN2C[C@H](Cc3ccc(O)cc3)N(CCc3ccc(O)cc3)C(=O)C2=O)N(CC2CCCCC2)C1=O	6	.	8.5*	-1	0	2
COc1cccc(C#Cc2cnc3c(c2)C(=O)N([C@H](C)CO)C[C@H](C)[C@@H](CN(C)C(=O)C2CCOCC2)O3)c1	.	3	.	.	.	.
C[C@H]1CN([C@@H](C)CO)C(=O)c2ccccc2-c2ccccc2CO[C@H]1CN(C)S(=O)(=O)c1ccsc1	.	3	.	.	.	.
O=C(CSc1ccc(-c2cccs2)nn1)N1CCCCCC1	11	50*	13*	-7	5	5.7*
COc1ccc(-n2c(C)c(C)c3c(NCCCO)ncnc32)cc1	7	40	11*	-5	0	5.4*
Oc1ccc(CCNc2c3ccccc3nc3ccccc23)cc1O	4	-4	8.4*	-5	25*	2
COC(=O)c1sccc1NC(=O)c1ccc(C)cc1	1	4	-4	17	.	.
CC1CCc2c(sc(NC(=O)C3CCCO3)c2C#N)C1 (stereo not drawn)	0	?	14*	0	4	12*
COc1cccc2c(=O)ccoc12	8	.	-3	-14	.	.
CN1CCc2c(sc3c2C(=O)NC(c2cccs2)N3)C1 (stereo not drawn)	-4	34	11*	10	4	2
COc1ccc(-c2cc(NC=O)c3ncc(-c4ccc(OC)c(OC)c4)n3c2)cc1OC	7	-19	13*	3	15*	8.6*
Cc1cccn2cc(-c3ccccc3)nc12	2	.	3	-14	.	.
Cc1cc(C)c2c(n1)sc1c(N3CCN(CCO)CC3)ncnc12	-5	2	8.5*	-10	7	1
Cc1noc(C)c1S(=O)(=O)Nc1ccc2c(c1)C(=O)N([C@@H](C)CO)C[C@@H](C)[C@@H](CN(C)C(=O)NC(C)C)O2	.	-2	.	.	.	.
CN1CCCCN2[C@H](C1)[C@H](c1ccc(Br)cc1)[C@@H]2CO	.	-2	.	.	.	.
CCN(CC)C(=O)Oc1ccc2c(=O)c(-c3ccc(OC)cc3)c(C)oc2c1	-8	15	0	8	.	.
CO[C@H]1CN(C)C(=O)c2ccc(NC(C)=O)cc2OC[C@@H](C)N(CCc2ccccc2)C[C@H]1C	.	1	.	.	.	.
CC(=O)Nc1ccc2sn(-c3ccccc3)c(=O)c2c1	-6	-1	17*	-10	8.8*	1
CCN1CCN(c2ccc(NC(=O)c3ccc4c(c3)OCCO4)cc2C)CC1	10	-1	11*	7	7	7.9*
Nc1c(-c2ccccc2)c(CN2CCOCC2)nn1-c1ccccc1	-8	.	12*	3	-2	1
SMILES	ARFGAP1 inhibitor	esBAF inh	SMARCA2 activ	ASAP1 inh	SMARCA2 conf	VP16 Luc act
c1ccc(-c2nc(C3CCCCC3)no2)cc1	2	33	-3	-2	.	.
Cc1cccc(-c2cnn(-c3cccc([N+](=O)[O-])c3)c2N)c1	6	.	1	4	.	.
O=C1C(C=NC2CC2)=C(O)c2ccccc21	12	20	3	7	.	.
Nc1nc(Nc2ccccc2F)sc1C(=O)c1ccccc1	-3	.	8.2*	-5	13*	6.9*
Cc1ccc(OCc2cc(C(=O)N3CCN(c4ccccc4)CC3)no2)cc1C	-1	?	13*	-8	6	6.4*
C[C@H]1CN([C@@H](C)CO)C(=O)Cc2cc(NC(=O)CCC(F)(F)F)ccc2O[C@H]1CN(C)Cc1ccc2c(c1)OCO2	.	6	.	.	.	.
COc1ccc(C(Nc2cc(C)ccn2)c2ccc3ccc(C)nc3c2O)cc1 (stereo not drawn)	-6	2	10*	1	-4	0
Cc1ccc(C(=O)N/N=C2\CC3CC=CC23)c(C)c1 (stereo not drawn)	10	.	8.1*	-4	-4	0
CN1C/C(=C/c2ccccc2[N+](=O)[O-])C(=O)/C(=C\c2ccccc2[N+](=O)[O-])C1	-3	.	26*	-14	-15	5.1*
O=C(NC(=S)Nc1ccc(Br)cc1)C1CCCCC1	0	27	3	-11	.	.
Cc1cccc(NC(=S)NCCC(C)C)c1	11	.	2	5	.	.
Oc1ccc(/C=N/Nc2nccnc2Cl)cc1	15	-4	13*	-11	7	7.5*
Cn1c2ccccc2c(=O)c2cc(C#Cc3ccccn3)ccc21	10	2	8.1*	-20	21*	5.3*
O=c1c2ccccc2sc2c(CO)ccc(NCCN3CCCCC3)c12	6	.	8.6*	-2	29*	-1
COC(=O)c1c(C)[nH]c(C(=O)/C=C/c2ccccc2F)c1C	-13	-16	15*	6	9.1*	9.7*
C=COC(=O)CSc1nc(-c2cccs2)ccc1C#N	-5	27	8.3*	15	6	9.3*
Cc1cc(N/N=C\c2ccccc2)nc(-c2ccccc2O)n1	9	.	13*	4	-2	3
CO[C@H]1CN(C)C(=O)c2cc(NC(=O)C3CCC3)ccc2OC[C@H](C)N(CC2CCCCC2)C[C@H]1C	.	1	.	.	.	.
Cc1ccc(S(=O)(=O)Nc2ccc3c(c2)CC(=O)N([C@H](C)CO)C[C@H](C)[C@@H](CN(C)C(=O)NC(C)C)O3)cc1	.	1	.	.	.	.
CCOc1ccccc1N1CCN(C(=S)NCc2ccco2)CC1	7	.	8.1*	-2	1	0
C[C@@H]1CN([C@@H](C)CO)C(=O)c2cc(NC(=O)NC3CCCCC3)ccc2O[C@@H]1CN(C)C(=O)Nc1ccccc1	.	0	.	.	.	.
